{
  "source": "ChEMBL document CHEMBL1122744",
  "about": "“2-Chloroethyl (methylsulfonyl)methanesulfonate and related (methylsulfonyl)methanesulfonates. Antineoplastic activity in vivo” (J Med Chem, 1984)",
  "key": {"[1]": {"test": "Ratio of median survival times for non-survivors at dose 22 mg/kg in exp6", "format": "functional"}, "[2]": {"test": "Ratio of median survival times for non-survivors at dose 150 mg/kg in exp2; t= toxic", "format": "ADME, organism-based", "set-up": "dose 150 mg/kg", "settings": "in vivo", "outline": "(§1)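 Mice were inoculated ip with 10^6 P388 leukemia cells on day 0. Groups of six (occasionally five) were dosed ip qd on days 1–5 with fresh suspensions; 30 mice served as untreated controls. Deaths were recorded daily up to day 60. T/C% compares the median survival of treated non-survivors (<60 days) with the control median. Medians used grouped data when there were no 30-day survivors, otherwise ungrouped data. t = toxic.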"}, "[3]": {"test": "Ratio of number of 30-day survivors to the total treated mice at dose 33 mg/kg in exp4; 1/6", "format": "functional"}, "[4]": {"test": "Ratio of median survival times for non-survivors at dose 50 mg/kg in exp8", "format": "functional"}, "[5]": {"test_system": "Mus musculus", "test": "Change in weight by day 5, obtained by subtracting treated groups of animals minus control groups of animals at dose 33 mg/kg in exp5", "format": "functional", "outline": "(§2)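 Mice were inoculated ip with 10^6 P388 leukemia cells on day 0 and weighed 19–22 g that day. Compound was given ip once daily on days 1–5, within about 5 min of preparing the solution or suspension, to groups of six (occasionally five). Thirty inoculated untreated mice served as controls. The value is the average weight change of treated mice minus that of controls on day 5.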"}, "[6]": {"test_system": "Mus musculus", "test": "Median survival time of the untreated control groups, in which there are no 30-day survivors at dose 100 mg/kg in exp1", "format": "functional"}, "[7]": {"test_system": "Mus musculus", "test": "Change in weight by day 5, obtained by subtracting treated groups of animals minus control groups of animals at dose 33 mg/kg in exp2.", "format": "functional", "outline": "as §2"}, "[8]": {"test_system": "Mus musculus", "test": "Median survival time of the untreated control groups, in which there are no 30-day survivors at dose 50 mg/kg in exp4", "format": "functional"}, "[9]": {"test_system": "Mus musculus", "test": "Mortality by day 5 expressed as number of mice died to the total treated at dose 200 mg/kg in exp8; 6/6", "format": "ADME, organism-based", "set-up": "dose 200 mg/kg", "settings": "in vivo"}, "[10]": {"test": "Ratio of median survival times for non-survivors at dose 100 mg/kg in exp2", "format": "functional", "outline": "as §1"}, "[11]": {"test_system": "Mus musculus", "test": "Mortality by day 5 expressed as number of mice died to the total treated at dose 50 mg/kg in exp2; 0/5", "format": "ADME, organism-based", "set-up": "dose 50 mg/kg", "settings": "in vivo"}, "[12]": {"test_system": "Mus musculus", "test": "Change in weight by day 5, obtained by subtracting treated groups of animals minus control groups of animals at dose 22 mg/kg in exp5", "format": "functional", "outline": "as §2"}, "[13]": {"test_system": "Mus musculus", "test": "Median survival time of the treated control groups, in which there are no 30-day survivors at dose 33 mg/kg in exp7", "format": "functional"}, "[14]": {"test": "Ratio of median survival times for non-survivors at dose 50 mg/kg in exp2", "format": "functional", "outline": "as §1"}, "[15]": {"test": "Ratio of median survival times for non-survivors at dose 100 mg/kg in exp8*-toxic", "format": "functional", "outline": "as §1"}, "[16]": {"test": "Ratio of number of 30-day survivors to the total treated mice at dose 50 mg/kg in exp5; 3/6", "format": "functional"}, "[17]": {"test_system": "Mus musculus", "test": "Change in weight by day 5, obtained by subtracting treated groups of animals minus control groups of animals at dose 22 mg/kg in exp7", "format": "functional", "outline": "as §2"}, "[18]": {"test_system": "Mus musculus", "test": "Median survival time of the treated control groups, in which there are no 30-day survivors at dose 100 mg/kg in exp1", "format": "functional"}, "[19]": {"test": "Ratio of median survival times for non-survivors at dose 33 mg/kg in exp3", "format": "functional"}, "[20]": {"test": "Ratio of median survival times for non-survivors at dose 50 mg/kg in exp5", "format": "functional"}, "[21]": {"test_system": "Mus musculus", "test": "Mortality by day 5 expressed as number of mice died to the total treated at dose 33 mg/kg in exp5; 0/6", "format": "ADME, organism-based", "set-up": "dose 33 mg/kg", "settings": "in vivo"}, "[22]": {"test_system": "Mus musculus", "test": "Mortality by day 5 expressed as number of mice died to the total treated at dose 100 mg/kg in exp2; 1/5", "format": "ADME, organism-based", "set-up": "dose 100 mg/kg", "settings": "in vivo"}, "[23]": {"test": "Ratio of number of 60-day survivors to the total treated mice at dose 50 mg/kg in exp2; 0/5", "format": "functional"}, "[24]": {"test_system": "Mus musculus", "test": "Median survival time of the treated control groups, in which there are no 30-day survivors at dose 100 mg/kg in exp8", "format": "functional"}, "[25]": {"test": "Ratio of number of 60-day survivors to the total treated mice at dose 50 mg/kg in exp8; 2/6", "format": "functional"}, "[26]": {"test_system": "Mus musculus", "test": "Median survival time of the untreated control groups, in which there are no 30-day survivors at dose 50 mg/kg in exp5", "format": "functional"}, "[27]": {"test": "Ratio of median survival times for non-survivors at dose 50 mg/kg in exp6", "format": "functional"}, "[28]": {"test_system": "Mus musculus", "test": "Change in weight by day 5, obtained by subtracting treated groups of animals minus control groups of animals at dose 100 mg/kg in exp1", "format": "functional", "outline": "as §2"}, "[29]": {"test_system": "Mus musculus", "test": "Median survival time of the treated control groups, in which there are no 30-day survivors at dose 75 mg/kg in exp2", "format": "functional"}, "[30]": {"test": "Ratio of number of 30-day survivors to the total treated mice at dose 50 mg/kg in exp2; 2/5", "format": "functional"}, "[31]": {"test_system": "Mus musculus", "test": "Median survival time of the treated control groups, in which there are no 30-day survivors at dose 50 mg/kg in exp1", "format": "functional"}, "[32]": {"test_system": "Mus musculus", "test": "Median survival time of the untreated control groups, in which there are no 30-day survivors at dose 50 mg/kg in exp7", "format": "functional"}, "[33]": {"test": "Ratio of median survival times for non-survivors at dose 33 mg/kg in exp6", "format": "functional"}, "[34]": {"test_system": "Mus musculus", "test": "Mortality by day 5 expressed as number of mice died to the total treated at dose 33 mg/kg in exp2; 0/5", "format": "ADME, organism-based", "set-up": "dose 33 mg/kg", "settings": "in vivo"}, "[35]": {"test_system": "Mus musculus", "test": "Change in weight by day 5, obtained by subtracting treated groups of animals minus control groups of animals at dose 200 mg/kg in exp1.", "format": "functional", "outline": "as §2"}, "[36]": {"test": "Ratio of number of 60-day survivors to the total treated mice at dose 50 mg/kg in exp5; 1/6", "format": "functional"}, "[37]": {"test_system": "Mus musculus", "test": "Median survival time of the treated control groups, in which there are no 30-day survivors at dose 100 mg/kg in exp2", "format": "functional"}, "[38]": {"test": "Ratio of median survival times for non-survivors at dose 33 mg/kg in exp2", "format": "functional"}, "[39]": {"test_system": "Mus musculus", "test": "Mortality by day 5 expressed as number of mice died to the total treated at dose 50 mg/kg in exp6; 0/6", "format": "ADME, organism-based", "set-up": "dose 50 mg/kg", "settings": "in vivo"}, "[40]": {"test_system": "Mus musculus", "test": "Change in weight by day 5, obtained by subtracting treated groups of animals minus control groups of animals at dose 33 mg/kg in exp3.", "format": "functional", "outline": "as §2"}, "[41]": {"test": "Ratio of number of 60-day survivors to the total treated mice at dose 50 mg/kg in exp6; […]", "format": "functional"}, "[42]": {"test": "Ratio of median survival times for non-survivors at dose 33 mg/kg in exp5", "format": "functional"}, "[43]": {"test_system": "Mus musculus", "test": "Change in weight by day 5, obtained by subtracting treated groups of animals minus control groups of animals at dose 15 mg/kg in exp3.", "format": "functional", "outline": "as §2"}, "[44]": {"test_system": "Mus musculus", "test": "Change in weight by day 5, obtained by subtracting treated groups of animals minus control groups of animals at dose 50 mg/kg in exp1.", "format": "functional", "outline": "as §2"}, "[45]": {"test_system": "Mus musculus", "test": "Mortality by day 5 expressed as number of mice died to the total treated at dose 33 mg/kg in exp4; 0/6", "format": "ADME, organism-based", "set-up": "dose 33 mg/kg", "settings": "in vivo"}, "[46]": {"test_system": "Mus musculus", "test": "Change in weight by day 5, obtained by subtracting treated groups of animals minus control groups of animals at dose 50 mg/kg in exp8", "format": "functional", "outline": "as §2"}},
  "data": [
    {"smiles": "CS(=O)(=O)CS(=O)(=O)OCCCl", "values": [
      {"measurement": "Ratio", "setting": "[1]", "result": 160},
      {"measurement": "Ratio", "setting": "[2]", "result": "Toxic"},
      {"measurement": "Ratio", "setting": "[3]", "result": 1},
      {"measurement": "Ratio", "setting": "[4]", "result": 273},
      {"measurement": "Change in weight", "setting": "[5]", "result": -1.5},
      {"measurement": "Median survival time", "setting": "[6]", "result": 11.2},
      {"measurement": "Change in weight", "setting": "[7]", "result": -2.5},
      {"measurement": "Median survival time", "setting": "[8]", "result": 10.5},
      {"measurement": "Mortality", "setting": "[9]", "result": 6},
      {"measurement": "Ratio", "setting": "[10]", "result": 200},
      {"measurement": "Mortality", "setting": "[11]", "result": 0},
      {"measurement": "Change in weight", "setting": "[12]", "result": -1.3},
      {"measurement": "Median survival time", "setting": "[13]", "result": 22.3},
      {"measurement": "Ratio", "setting": "[14]", "result": 241},
      {"measurement": "Ratio", "setting": "[15]", "result": 55},
      {"measurement": "Ratio", "setting": "[16]", "result": 3},
      {"measurement": "Change in weight", "setting": "[17]", "result": -2.2},
      {"measurement": "Median survival time", "setting": "[18]", "result": 17},
      {"measurement": "Ratio", "setting": "[19]", "result": 198},
      {"measurement": "Ratio", "setting": "[20]", "result": 225},
      {"measurement": "Mortality", "setting": "[21]", "result": 0},
      {"measurement": "Mortality", "setting": "[22]", "result": 1},
      {"measurement": "Ratio", "setting": "[23]", "result": 0},
      {"measurement": "Median survival time", "setting": "[24]", "result": 6},
      {"measurement": "Ratio", "setting": "[25]", "result": 2},
      {"measurement": "Median survival time", "setting": "[26]", "result": 12},
      {"measurement": "Ratio", "setting": "[27]", "result": 335},
      {"measurement": "T-C", "setting": "[28]", "result": -4, "unit": "g"},
      {"measurement": "Median survival time", "setting": "[29]", "result": 17.5},
      {"measurement": "Ratio", "setting": "[30]", "result": 2},
      {"measurement": "Median survival time", "setting": "[31]", "result": 31.5},
      {"measurement": "Median survival time", "setting": "[32]", "result": 13},
      {"measurement": "Ratio", "setting": "[33]", "result": 179},
      {"measurement": "Mortality", "setting": "[34]", "result": 0},
      {"measurement": "T-C", "setting": "[35]", "result": -5, "unit": "g"},
      {"measurement": "Ratio", "setting": "[36]", "result": 1},
      {"measurement": "Median survival time", "setting": "[37]", "result": 22.5},
      {"measurement": "Ratio", "setting": "[38]", "result": 209},
      {"measurement": "Mortality", "setting": "[39]", "result": 0},
      {"measurement": "Change in weight", "setting": "[40]", "result": -2.8},
      {"measurement": "Ratio", "setting": "[41]", "result": 2},
      {"measurement": "Ratio", "setting": "[42]", "result": 214},
      {"measurement": "Change in weight", "setting": "[43]", "result": -0.9},
      {"measurement": "T-C", "setting": "[44]", "result": -3.4, "unit": "g"},
      {"measurement": "Mortality", "setting": "[45]", "result": 0},
      {"measurement": "Change in weight", "setting": "[46]", "result": -1.6}
    ]}
  ]
}
